In ChEMBL document CHEMBL4308830, “Design, Synthesis, and Characterization of 4-Undecylpiperidine-2-carboxamides as Positive Allosteric Modulators of the Serotonin (5-HT) 5-HT2C Receptor” (J Med Chem, 2018):
Calls of active or inactive are those of the source. The calls are words filed in the database; no cut-off is given here.

How the values were obtained:
[1] = biological target: T1, 5-hydroxytryptamine receptor 2C (Homo sapiens) (UniProt P28335); assay: Intrinsic agonist activity at human 5-HT2CR expressed in CHO cells assessed as induction of intracellular calcium release at 1 nM incubated for 15 mins measured every 1 sec for 120 secs by calcium-4 dye based FLIPR assay; format: functional, cell-based
T1 sequence (whole entry): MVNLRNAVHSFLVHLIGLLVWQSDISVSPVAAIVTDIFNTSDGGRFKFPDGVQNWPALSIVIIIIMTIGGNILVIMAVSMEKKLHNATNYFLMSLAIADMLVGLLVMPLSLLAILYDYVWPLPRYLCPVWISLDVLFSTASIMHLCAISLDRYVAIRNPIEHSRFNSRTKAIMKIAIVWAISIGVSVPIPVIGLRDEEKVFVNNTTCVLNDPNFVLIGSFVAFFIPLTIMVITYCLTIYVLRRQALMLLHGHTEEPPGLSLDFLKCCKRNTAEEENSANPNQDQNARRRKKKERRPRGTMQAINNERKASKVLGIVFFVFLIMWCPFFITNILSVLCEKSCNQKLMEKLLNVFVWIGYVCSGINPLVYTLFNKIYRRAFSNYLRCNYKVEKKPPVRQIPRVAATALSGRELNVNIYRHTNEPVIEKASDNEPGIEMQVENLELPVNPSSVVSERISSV
Procedure, shortened: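 CHO cells stably expressing human unedited INI 5-HT2CR were plated, serum-starved 3 h, then loaded with Calcium 4 dye plus 2.5 mM probenecid (60 min 37 °C, then 15 min RT). Compound (1 nM) was added; the read after this addition gave intrinsic agonism. 5-HT (10 pM–10 μM) followed 15 min later. FLIPR-TETRA: 10 s baseline, 1 s reads for 120 s after compound and 360 s after 5-HT. Emax came from 4-parameter fits, ≥3 biological replicates in triplicate.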

[2] = biological target: 5-hydroxytryptamine receptor 2A (Homo sapiens, UniProt P28223); assay: Positive allosteric modulation of human 5-HT2AR expressed in CHO cells assessed as increase in 5-HT-induced intracellular calcium release at 0.000001 to 1 uM preincubated for 15 mins followed by 5-HT addition by calcium-4 dye based FLIPR assay; format: cell-based
5-hydroxytryptamine receptor 2A, sequence (P28223 whole entry): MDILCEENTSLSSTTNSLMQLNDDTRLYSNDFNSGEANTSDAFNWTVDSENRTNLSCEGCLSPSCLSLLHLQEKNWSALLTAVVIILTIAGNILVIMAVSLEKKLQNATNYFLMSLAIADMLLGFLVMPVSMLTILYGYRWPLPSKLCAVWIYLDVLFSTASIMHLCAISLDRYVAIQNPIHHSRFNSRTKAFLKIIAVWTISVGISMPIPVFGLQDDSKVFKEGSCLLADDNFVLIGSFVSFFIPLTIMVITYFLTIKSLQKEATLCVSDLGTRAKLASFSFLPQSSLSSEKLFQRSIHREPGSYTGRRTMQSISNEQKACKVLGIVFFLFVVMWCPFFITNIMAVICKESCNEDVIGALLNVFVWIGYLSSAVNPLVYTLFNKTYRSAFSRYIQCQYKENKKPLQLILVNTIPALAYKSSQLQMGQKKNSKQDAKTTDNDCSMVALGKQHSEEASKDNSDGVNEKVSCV
Procedure, shortened: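 Human 5-HT2AR-CHO cells, same calcium assay: Calcium 4 dye with probenecid. Compound (1 pM, 1 nM, 1 μM) was given 15 min before a 5-HT concentration–response (10 pM–10 μM). Peak fluorescence was fit by 4-parameter regression.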

[3] = biological target: 5-hydroxytryptamine receptor 1D (Homo sapiens) (UniProt P28221); assay: Displacement of [3H]-GR125743 from recombinant human 5-HT1DR expressed in HEKT cell membranes at 10 uM after 90 mins by scintillation counting method relative to control
5-hydroxytryptamine receptor 1D (Homo sapiens), sequence (P28221 whole entry): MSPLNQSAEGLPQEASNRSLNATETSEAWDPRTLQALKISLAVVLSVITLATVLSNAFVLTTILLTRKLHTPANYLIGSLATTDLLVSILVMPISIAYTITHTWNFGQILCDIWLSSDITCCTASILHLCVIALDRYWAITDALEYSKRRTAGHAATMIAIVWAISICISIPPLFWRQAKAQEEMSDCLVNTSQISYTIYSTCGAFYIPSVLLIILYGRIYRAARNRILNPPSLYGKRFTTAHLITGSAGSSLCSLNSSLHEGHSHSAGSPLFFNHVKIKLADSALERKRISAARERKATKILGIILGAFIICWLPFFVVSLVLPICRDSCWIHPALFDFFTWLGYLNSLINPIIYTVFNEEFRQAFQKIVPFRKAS

[4] = biological target: 5-HT2B receptor (Homo sapiens, UniProt P41595); assay: Displacement of [3H]-LSD from recombinant human 5-HT2BR expressed in HEK cell membranes at 10 uM after 90 mins by scintillation counting method relative to control; details: probe [3H]-LSD
5-HT2B receptor, sequence (P41595 whole entry): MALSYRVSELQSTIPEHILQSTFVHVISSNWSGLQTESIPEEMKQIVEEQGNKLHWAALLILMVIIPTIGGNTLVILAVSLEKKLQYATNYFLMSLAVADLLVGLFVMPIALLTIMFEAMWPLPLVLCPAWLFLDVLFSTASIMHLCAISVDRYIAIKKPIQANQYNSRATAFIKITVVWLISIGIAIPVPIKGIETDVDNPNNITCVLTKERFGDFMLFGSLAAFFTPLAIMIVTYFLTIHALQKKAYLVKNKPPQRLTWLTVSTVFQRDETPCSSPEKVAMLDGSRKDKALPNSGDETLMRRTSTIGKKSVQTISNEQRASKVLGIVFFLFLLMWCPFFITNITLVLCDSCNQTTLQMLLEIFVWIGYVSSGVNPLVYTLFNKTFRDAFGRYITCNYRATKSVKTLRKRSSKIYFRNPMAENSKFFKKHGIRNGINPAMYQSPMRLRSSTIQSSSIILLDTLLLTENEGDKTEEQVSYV

[5] = biological target: 5-hydroxytryptamine receptor 3A (Homo sapiens) (UniProt P46098); assay: Displacement of [3H]-LY278584 from recombinant human 5-HT3R expressed in HEK cell membranes at 10 uM after 90 mins by scintillation counting method relative to control
5-hydroxytryptamine receptor 3A (Homo sapiens), sequence (P46098 whole entry): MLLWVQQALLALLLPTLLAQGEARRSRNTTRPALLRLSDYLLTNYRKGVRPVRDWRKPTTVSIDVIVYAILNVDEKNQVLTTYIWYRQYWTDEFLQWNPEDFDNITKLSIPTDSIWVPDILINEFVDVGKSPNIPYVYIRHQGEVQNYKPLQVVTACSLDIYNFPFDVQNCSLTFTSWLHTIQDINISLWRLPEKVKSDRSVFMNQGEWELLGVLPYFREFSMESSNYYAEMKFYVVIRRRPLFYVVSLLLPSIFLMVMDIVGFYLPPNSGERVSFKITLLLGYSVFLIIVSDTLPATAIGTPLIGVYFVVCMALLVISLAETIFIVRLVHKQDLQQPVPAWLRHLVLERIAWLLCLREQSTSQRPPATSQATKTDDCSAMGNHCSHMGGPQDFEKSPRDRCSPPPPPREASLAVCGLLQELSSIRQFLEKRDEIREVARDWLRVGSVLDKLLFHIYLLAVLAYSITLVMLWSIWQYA

[6] = biological target: 5-hydroxytryptamine receptor 6 (Homo sapiens) (UniProt P50406); assay: Displacement of [3H]-LSD from recombinant human 5-HT6R expressed in HEK cell membranes at 10 uM after 90 mins by scintillation counting method relative to control
5-hydroxytryptamine receptor 6 (Homo sapiens), sequence (P50406 whole entry): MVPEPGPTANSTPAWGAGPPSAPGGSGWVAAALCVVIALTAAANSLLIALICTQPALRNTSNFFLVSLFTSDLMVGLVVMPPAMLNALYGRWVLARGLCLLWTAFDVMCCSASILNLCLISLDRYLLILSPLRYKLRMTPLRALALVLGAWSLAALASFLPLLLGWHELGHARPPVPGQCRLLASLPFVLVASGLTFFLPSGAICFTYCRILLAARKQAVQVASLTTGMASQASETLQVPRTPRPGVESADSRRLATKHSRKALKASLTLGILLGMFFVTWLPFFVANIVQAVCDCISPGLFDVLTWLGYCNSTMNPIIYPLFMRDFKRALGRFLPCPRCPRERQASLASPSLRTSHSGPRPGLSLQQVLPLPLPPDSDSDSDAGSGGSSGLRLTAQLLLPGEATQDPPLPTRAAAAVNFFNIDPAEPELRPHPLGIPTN

[7] = biological target: D(2) dopamine receptor (Homo sapiens) (UniProt P14416); assay: Displacement of [3H]-N-methylspiperone from recombinant human D2R expressed in fibroblast membranes at 10 uM after 90 mins by scintillation counting method relative to control; format: cell membranes
D(2) dopamine receptor (Homo sapiens), sequence (P14416 whole entry): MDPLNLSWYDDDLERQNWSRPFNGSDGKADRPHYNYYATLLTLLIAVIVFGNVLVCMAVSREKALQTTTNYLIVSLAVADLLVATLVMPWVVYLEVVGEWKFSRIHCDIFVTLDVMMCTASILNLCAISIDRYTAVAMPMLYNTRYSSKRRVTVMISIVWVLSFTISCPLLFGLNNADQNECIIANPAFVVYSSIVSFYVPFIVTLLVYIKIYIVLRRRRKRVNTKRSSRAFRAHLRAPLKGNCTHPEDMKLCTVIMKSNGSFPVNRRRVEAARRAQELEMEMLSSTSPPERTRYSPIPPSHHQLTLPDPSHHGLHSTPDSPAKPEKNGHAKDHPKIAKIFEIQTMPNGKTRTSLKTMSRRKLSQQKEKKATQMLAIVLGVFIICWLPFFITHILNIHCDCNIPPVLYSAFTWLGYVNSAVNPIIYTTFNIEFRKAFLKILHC

[8] = biological target: D(1B) dopamine receptor (Homo sapiens) (UniProt P21918); assay: Displacement of [3H]-SCH23390 from recombinant human D5R expressed in HEKT cell membranes at 10 uM after 90 mins by scintillation counting method relative to control
D(1B) dopamine receptor (Homo sapiens), sequence (P21918 whole entry): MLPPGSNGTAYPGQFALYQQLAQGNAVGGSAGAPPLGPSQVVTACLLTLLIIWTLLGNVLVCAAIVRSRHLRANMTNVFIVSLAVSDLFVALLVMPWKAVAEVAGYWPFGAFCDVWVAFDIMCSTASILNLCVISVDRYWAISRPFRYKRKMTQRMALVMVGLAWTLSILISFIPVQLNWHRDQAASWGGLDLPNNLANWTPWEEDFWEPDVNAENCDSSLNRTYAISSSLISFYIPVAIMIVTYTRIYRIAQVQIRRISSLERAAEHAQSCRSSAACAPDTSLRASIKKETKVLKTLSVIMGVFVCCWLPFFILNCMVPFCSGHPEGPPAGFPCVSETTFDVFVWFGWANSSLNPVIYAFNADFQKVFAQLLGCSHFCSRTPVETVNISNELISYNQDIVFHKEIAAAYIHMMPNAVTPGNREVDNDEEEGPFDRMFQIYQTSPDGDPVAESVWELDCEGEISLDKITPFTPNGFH

[9] = biological target: Alpha-2A adrenergic receptor (Homo sapiens) (UniProt P08913); assay: Displacement of [3H]-rauwolscine from recombinant human alpha-2A adrenergic receptor expressed in MDCK cell membranes at 10 uM after 90 mins by scintillation counting method relative to control
Alpha-2A adrenergic receptor (Homo sapiens), sequence (P08913 whole entry): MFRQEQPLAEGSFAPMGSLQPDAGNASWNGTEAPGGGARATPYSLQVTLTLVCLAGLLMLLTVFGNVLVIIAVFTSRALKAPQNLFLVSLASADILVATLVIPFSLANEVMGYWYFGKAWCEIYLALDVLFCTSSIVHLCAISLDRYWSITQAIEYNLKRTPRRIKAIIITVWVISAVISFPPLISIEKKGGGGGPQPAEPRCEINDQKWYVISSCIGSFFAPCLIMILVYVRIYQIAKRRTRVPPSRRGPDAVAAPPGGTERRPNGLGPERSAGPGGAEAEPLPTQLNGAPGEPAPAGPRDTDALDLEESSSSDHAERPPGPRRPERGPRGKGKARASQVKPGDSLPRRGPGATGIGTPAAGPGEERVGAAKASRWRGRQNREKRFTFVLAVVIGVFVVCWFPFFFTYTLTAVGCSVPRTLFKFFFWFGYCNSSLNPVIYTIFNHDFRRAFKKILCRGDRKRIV
Procedure, shortened: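 Single-concentration screen at 10 μM test compound, each target labelled with the radioligand given in the line. The read-out is mean % inhibition of specific radioligand binding (n = 4). Targets above 50% inhibition went on to full competition isotherms, and Ki came from best-fit IC50 by the Cheng–Prusoff equation.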

[10] = Terminal half life in Sprague-Dawley rat at 10 mg/kg, po administered as single dose; format: ADME, organism-based; details: in vivo
[11] = Tmax in Sprague-Dawley rat at 10 mg/kg, po administered as single dose; format: ADME, organism-based; details: in vivo
[12] = Volume of distribution at steady state in Sprague-Dawley rat at 5 mg/kg, iv administered as single dose; format: ADME, organism-based; details: in vivo
[13] = AUC (0 to infinity) in Sprague-Dawley rat at 5 mg/kg, iv administered as single dose; format: ADME, organism-based; design: dose 5 mg/kg, time infinity, route intravenous; details: in vivo
[14] = AUC (0 to infinity) in Sprague-Dawley rat at 10 mg/kg, po administered as single dose; format: ADME, organism-based; design: dose 10 mg/kg, time infinity, route oral; details: in vivo
[15] = Oral bioavailability in Sprague-Dawley rat at 10 mg/kg administered as single dose; format: ADME, organism-based; details: in vivo
[16] = system: Rattus norvegicus; assay: Suppression of spontaneous locomotor activity in Sprague-Dawley rat assessed as reduction in total ambulation at 5 mg/kg, ip administered as single dose measured for 30 mins; format: functional, organism-based
Procedure, shortened: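 Male Sprague–Dawley rats naive to activity monitors (n = 7–8/group) received saline (1 mL/kg ip) or compound (0.5, 1 or 5 mg/kg ip) immediately before testing. Ambulations and vertical counts were taken in 5 min bins for 90 min and totalled over the first 30 min. Analysis: one-way ANOVA with Dunnett's comparisons to vehicle.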

[17] = system: Rattus norvegicus; assay: Increase in WAY163909-induced suppression of spontaneous locomotor activity in Sprague-Dawley rat assessed as reduction in total vertical activity at 5 mg/kg, ip administered as single dose measured for 30 mins; format: functional, organism-based
Procedure, shortened: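 Rats (n = 9–10/group) received SB242084 (1 mg/kg ip) or vehicle (8% 2-hydroxypropyl-β-cyclodextrin) 15 min before ip WAY163909 (1 mg/kg) plus compound (5 mg/kg). They were placed in monitors immediately; ambulations and vertical activity were totalled over 30 min. Analysis: ANOVA with Bonferroni comparisons.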

[18] = system: Rattus norvegicus; assay: Drug discrimination in WAY163909-trained Sprague-Dawley rat assessed as increase in WAY163909-appropriate lever responding at 1 mg/kg, ip co-treated with WAY163909 15 mins prior to test relative to control; format: functional
[19] = system: Rattus norvegicus; assay: Effect on inactive lever presses in Sprague-Dawley rat at 1 mg/kg, ip administered as single dose 15 mins prior to self administration of cocaine; format: organism-based; details: in vivo, 0.25 h
Procedure, shortened: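 Catheterized male Sprague–Dawley rats self-administered cocaine (0.75 mg/kg/infusion iv, each paired with light/pump cue) in 14 daily 180 min sessions, reaching FR5 stability. After 24 h they received saline (1 mL/kg ip) or compound (1 mg/kg ip) 15 min before a cue reactivity test.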

## CCCCCCCCCCC[C@@H]1CCN[C@H](C(=O)NCC(O)CO)C1 (relative stereo)
[1]
  Activity: inactive
[2]
  Activity: Not Active
[3]
  inhibition: 5.5%
[4]
  inhibition at 1.5 h, 10 µM: 15.1%
[5]
  inhibition: 27%
[6]
  inhibition: 18.1%
[7]
  inhibition: 28.8%
[8]
  inhibition: 32.5%
[9]
  inhibition: 85.1%
[10]
  beta t1/2: 5.82 h
[11]
  Tmax: 3.3 h
[12]
  Vdss: 35.07 L/kg
[13]
  AUC: 939 ng·h/mL
[14]
  AUC: 737 ng·h/mL
[15]
  F: 39.1%
[16]
  Activity: Active
[17]
  Activity: Active
[18]
  Emax at 1 mg/kg: 45%
[19]
  Activity: Non-Toxic
